Source: ChEMBL document CHEMBL1944582, “Pyrazolopyridine Inhibitors of B-Raf(V600E). Part 1: The Development of Selective, Orally Bioavailable, and Efficacious Inhibitors” (ACS Med Chem Lett, 2011)
Converted amounts (≈) assume the structure as drawn.

Legend:
[1] = Oral bioavailability in CD-1 mouse at 2.5 to 80 mg/kg as formulation of 25% SDD; assay type: ADME, organism-based; details: in vivo
Outline: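 Oral bridging PK in mice used a 25% amorphous spray-dried dispersion on HPMCAS polymer at 2.5, 10, 40 and 80 mg/kg. Bioavailability (F) was derived per dose. The earlier solution vehicle was 40% PEG400/10% ethanol/50% water, with select intravenous dosing.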

Mus musculus [2] = assay: Toxicity in human COLO205 cells xenografted mouse assessed as change in body weight at 125 mg/kg, po administered QD for 20 days; details: in vivo, 480 h
[3] = target: T1, Serine/threonine-protein kinase B-raf (Homo sapiens, UniProt P15056, V600E); assay: Inhibition of B-Raf V600E mutant-mediated Erk phosphorylation in human MALME-3M cells after 1 hr by fluorescence analysis; assay type: cell-based
T1 sequence (P15056 2-766 V600E limits assumed): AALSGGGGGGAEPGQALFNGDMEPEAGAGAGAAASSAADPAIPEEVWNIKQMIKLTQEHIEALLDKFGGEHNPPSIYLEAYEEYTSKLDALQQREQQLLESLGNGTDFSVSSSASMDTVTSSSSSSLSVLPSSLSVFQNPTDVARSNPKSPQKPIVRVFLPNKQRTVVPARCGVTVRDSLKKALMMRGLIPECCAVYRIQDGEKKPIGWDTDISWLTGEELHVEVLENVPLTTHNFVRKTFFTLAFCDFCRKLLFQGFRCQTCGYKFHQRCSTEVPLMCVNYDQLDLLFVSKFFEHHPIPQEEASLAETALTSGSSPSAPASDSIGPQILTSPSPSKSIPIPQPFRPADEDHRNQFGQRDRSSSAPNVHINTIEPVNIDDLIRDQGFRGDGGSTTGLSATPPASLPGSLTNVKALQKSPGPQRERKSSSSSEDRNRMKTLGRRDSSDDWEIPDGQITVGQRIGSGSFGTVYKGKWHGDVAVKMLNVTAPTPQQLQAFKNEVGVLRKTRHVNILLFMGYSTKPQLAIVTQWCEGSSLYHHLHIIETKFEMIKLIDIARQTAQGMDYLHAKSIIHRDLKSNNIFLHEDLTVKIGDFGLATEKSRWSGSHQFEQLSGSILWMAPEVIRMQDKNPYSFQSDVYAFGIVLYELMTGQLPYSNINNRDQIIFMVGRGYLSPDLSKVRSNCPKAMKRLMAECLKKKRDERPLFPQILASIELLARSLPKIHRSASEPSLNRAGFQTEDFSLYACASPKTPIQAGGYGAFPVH
Outline: (§1)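 Cells were not stimulated, and inhibition was read against their basal ERK phosphorylation. This was the mechanistic cellular assay, run in both Malme-3M and A375 lines.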

COLO 205 [4] = assay: Antitumor activity against human COLO205 cells xenografted in po dosed mouse assessed as tumor growth inhibition administered QD for 20 days; assay type: functional; details: COLO 205, po, 480 h
Outline: (§2)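 Mice with established Colo205 xenografts received the spray-dried dispersion orally at ascending doses once daily for 17 or 20 days. Tumor growth inhibition is expressed as percent of vehicle control, and ED50 and ED90 are given in mg/kg.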

[5] = target: T1, Serine/threonine-protein kinase B-raf; assay: Inhibition of B-Raf V600E mutant-mediated Erk phosphorylation in human A375 cells after 1 hr by fluorescence analysis; assay type: cell-based, A-375; outline: as §1
[6] = AUC in CD-1 mouse at 30 mg/kg, po; assay type: ADME, organism-based; parameters: dose 30 mg/kg, route oral; details: plasma
Outline: (§3)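 Single oral dose given to mice as a solution in 40% PEG400/10% ethanol/50% water, at 30 mg/kg or 100 mg/kg. Exposure is reported as AUC in μg h/mL.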

[7] = Plasma protein binding in CD-1 mouse; assay type: ADME, cell-free; details: read-out: PPB (converted)
[8] = Oral bioavailability in CD-1 mouse at 100 mg/kg as a solution in 40%PEG400/10%ethanol/50% water; assay type: ADME, organism-based; details: in vivo
[9] = target: Voltage-gated inwardly rectifying potassium channel KCNH2 (Homo sapiens, UniProt Q12809); assay: Inhibition of human Erg at 100 uM
Chain of Voltage-gated inwardly rectifying potassium channel KCNH2 (Q12809 whole entry): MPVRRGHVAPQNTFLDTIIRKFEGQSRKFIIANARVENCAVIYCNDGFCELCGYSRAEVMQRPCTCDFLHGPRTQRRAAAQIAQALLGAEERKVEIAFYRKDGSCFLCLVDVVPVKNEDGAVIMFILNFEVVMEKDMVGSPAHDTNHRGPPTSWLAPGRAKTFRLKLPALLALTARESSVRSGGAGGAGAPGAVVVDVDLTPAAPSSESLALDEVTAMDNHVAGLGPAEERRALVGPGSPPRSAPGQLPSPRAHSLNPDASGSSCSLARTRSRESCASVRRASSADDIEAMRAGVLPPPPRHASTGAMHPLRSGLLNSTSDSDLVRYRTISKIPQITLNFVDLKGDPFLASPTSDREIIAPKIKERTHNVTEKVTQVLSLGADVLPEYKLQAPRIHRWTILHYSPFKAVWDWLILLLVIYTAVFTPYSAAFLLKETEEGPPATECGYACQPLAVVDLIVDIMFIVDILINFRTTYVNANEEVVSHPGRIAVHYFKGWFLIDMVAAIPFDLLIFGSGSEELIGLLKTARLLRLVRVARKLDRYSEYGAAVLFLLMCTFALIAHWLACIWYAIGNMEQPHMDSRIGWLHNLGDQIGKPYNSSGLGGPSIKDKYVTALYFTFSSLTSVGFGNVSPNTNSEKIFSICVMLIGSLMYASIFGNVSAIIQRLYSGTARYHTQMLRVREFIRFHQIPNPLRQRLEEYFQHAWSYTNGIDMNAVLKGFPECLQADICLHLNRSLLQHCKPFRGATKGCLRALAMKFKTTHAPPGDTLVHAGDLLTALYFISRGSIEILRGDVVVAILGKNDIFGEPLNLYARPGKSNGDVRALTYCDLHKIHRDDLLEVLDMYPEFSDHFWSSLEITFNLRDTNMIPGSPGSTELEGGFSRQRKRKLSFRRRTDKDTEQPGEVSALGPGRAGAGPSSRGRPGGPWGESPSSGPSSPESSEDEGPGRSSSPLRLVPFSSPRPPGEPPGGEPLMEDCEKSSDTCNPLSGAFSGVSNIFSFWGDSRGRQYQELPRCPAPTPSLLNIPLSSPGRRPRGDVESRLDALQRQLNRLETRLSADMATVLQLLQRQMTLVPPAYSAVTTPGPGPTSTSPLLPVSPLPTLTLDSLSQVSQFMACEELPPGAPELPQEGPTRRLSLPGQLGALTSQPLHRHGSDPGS

[10] = Aqueous solubility of the compound in phosphate buffer at pH 6.5 after 24 hrs by HPLC analysis; assay type: physicochemical
[11] = Inhibition of CYP450 at 25 uM; assay type: ADME
COLO 205 [12] = assay: Cytotoxicity against human COLO205 cells after 4 days by CellTiter-Glo assay; assay type: functional, cell-based; details: COLO 205, 96 h
Salmonella typhimurium = assay: Induction of mutagenesis in Salmonella Typhimurium by Ames test; assay type: toxicity, organism-based; details: salmonella enterica subsp. enterica serovar typhimurium
[13] = Oral bioavailability in CD-1 mouse at 30 mg/kg as a solution in 40% PEG400/10%ethanol/50% water; assay type: ADME, organism-based; details: in vivo
[14] = AUC in CD-1 mouse at 100 mg/kg, po; assay type: ADME, organism-based; parameters: dose 100 mg/kg, route oral; details: plasma; outline: as §3
Mus musculus [15] = assay: Toxicity in human COLO205 cells xenografted mouse assessed as change in body weight at 100 mg/kg, po administered QD for 17 days; details: in vivo, 408 h
[16] = Aqueous solubility of the compound in phosphate buffer at pH 7.4 after 24 hrs by HPLC analysis; assay type: physicochemical
COLO 205 [17] = assay: Antitumor activity against human COLO205 cells xenografted in po dosed mouse assessed as tumor growth inhibition administered QD for 17 days; assay type: functional; details: COLO 205, po, 408 h; outline: as §2
[18] = target: T1, Serine/threonine-protein kinase B-raf; assay: Inhibition of full length human B-Raf V600E mutant expressed in baculovirus infected insect cells assessed as [gamma-33P]incorporation into MEK after 60 mins by scintillation counting
[19] = Oral bioavailability in CD-1 mouse at 10 mg/kg as formulation of 25% SDD; assay type: ADME, organism-based; details: in vivo
Outline: (§4)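 Oral dosing in mice used a 25% amorphous spray-dried dispersion on HPMCAS polymer, given at 10, 30, 60 and 100 mg/kg. Oral bioavailability (F) was determined at each dose.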

[20] = Oral bioavailability in CD-1 mouse at 60 mg/kg as formulation of 25% SDD; assay type: ADME, organism-based; details: in vivo; outline: as §4
[21] = Oral bioavailability in CD-1 mouse at 100 mg/kg as formulation of 25% SDD; assay type: ADME, organism-based; details: in vivo; outline: as §4
[22] = Clearance in CD-1 mouse; assay type: ADME, organism-based; details: in vivo
Outline: (§5)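 Some compounds were also given intravenously to mice. Clearance is reported in mL/min/kg and volume of distribution in L/kg.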

[23] = Oral bioavailability in CD-1 mouse at 30 mg/kg as formulation of 25% SDD; assay type: ADME, organism-based; details: in vivo; outline: as §4
[24] = Volume of distribution in CD-1 mouse; assay type: ADME, organism-based; details: in vivo; outline: as §5

| SMILES | IC50 [3] [nM] | IC50 [5] [nM] | AUC [6] [µg·h/mL] | fraction unbound [7] | solubility at 24 h [10] [µg/mL] | bioavailability [13] [%] | solubility at 24 h [16] [µg/mL] | IC50 [18] [nM] | clearance [22] [mL/min/kg] | Vd [24] [L/kg] | other results |
| --- | --- | --- | --- | --- | --- | --- | --- | --- | --- | --- | --- |
| CCCS(=O)(=O)Nc1ccc(F)c(C(=O)Nc2cnc3[nH]nc(OC)c3c2)c1F | 19 | 150 | 190 | 0.026 | 4 (≈ 9.4 µM) | 48 | 9 (≈ 21.2 µM) |  |  |  | bioavailability [1]: 19%; Activity (Mus musculus [2]): Non-toxic; ED50 (COLO 205 [4]): 20 mg/kg; ED90 (COLO 205 [4]): 80 mg/kg; bioavailability [8]: 51%; inhibition (INH) [9]: Not Active; inhibition (INH) [11]: Not Active; EC50 (COLO 205 [12]): 80 nM; Activity (Salmonella typhimurium): Non-toxic; AUC [14]: 664 µg·h/mL; Activity (Mus musculus [15]): Non-toxic |
| CCCS(=O)(=O)Nc1ccc(Cl)c(C(=O)Nc2cnc3[nH]nc(OC)c3c2)c1F | 20 | 240 | 1080 | 0.009 | < 1 | 53 | 2 (≈ 4.53 µM) | 1.7 | 1 | 0.11 | ED50 (COLO 205 [17]): 11 mg/kg; ED90 (COLO 205 [17]): 50 mg/kg; Activity (Mus musculus [2]): Non-toxic; bioavailability [19]: 53%; bioavailability [8]: 1.2%; inhibition (INH) [9]: Not Active; bioavailability [20]: 19%; bioavailability [21]: 13%; bioavailability [23]: 28%; inhibition (INH) [11]: Not Active; EC50 (COLO 205 [12]): 70 nM; Activity (Salmonella typhimurium): Non-toxic; AUC [14]: 50.7 µg·h/mL; Activity (Mus musculus [15]): Non-toxic |
| CCCS(=O)(=O)Nc1ccc(F)c(C(=O)Nc2cnc3[nH]ccc3c2)c1F | 94 | 290 | 200 | 0.021 | 1 (≈ 2.54 µM) | 76 | 4 (≈ 10.1 µM) | 38 | 1.9 | 0.2 |  |
| CCCS(=O)(=O)Nc1ccc(F)c(C(=O)Nc2cnc3[nH]ncc3c2)c1F | 62 | 430 | 40 | 0.129 | 80 (≈ 202 µM) | 100 | 150 (≈ 379 µM) | 17 | 15 | 0.68 |  |
| CCCS(=O)(=O)Nc1ccc(F)c(C(=O)Nc2cnc3[nH]nc(Br)c3c2)c1F | 44 | 260 | 52.5 | 0.016 | 1 (≈ 2.11 µM) |  | 3 (≈ 6.33 µM) | 4 |  |  |  |
| CCCS(=O)(=O)Nc1ccc(F)c(C(=O)Nc2cnc3[nH]nc(C)c3c2)c1F | 86 | 830 | 18.3 | 0.101 | 380 (≈ 928 µM) |  | 740 (≈ 1810 µM) | 12 |  |  |  |
| CCCS(=O)(=O)Nc1ccc(F)c(C(=O)Nc2cnc3[nH]cc(Br)c3c2)c1F | 39 | 190 | 49 | 0.006 | < 1 | 71 | < 1 | 3.4 | 7.2 | 0.24 |  |
| CCCS(=O)(=O)Nc1ccc(F)c(C(=O)Nc2cccnc2)c1F | 6700 | > 3000 |  |  |  |  |  | 3900 |  |  |  |
| CCCS(=O)(=O)Nc1ccc(F)c(C(=O)Nc2ccc(N)nc2)c1F | 2400 | > 3000 |  |  |  |  |  | 920 |  |  |  |
| CCCS(=O)(=O)Nc1ccc(F)c(C(=O)Nc2cnc(N)c(Br)c2)c1F | 310 | 1200 |  |  |  |  |  |  |  |  |  |
| CCCS(=O)(=O)Nc1ccc(F)c(C(=O)Nc2cnc3[nH]cnc3c2)c1F | 2400 | > 3000 |  |  |  |  |  | 61 |  |  |  |
| CCCS(=O)(=O)Nc1ccc(F)c(C(=O)Nc2cnc3[nH]nc(N(C)C)c3c2)c1F | 40 | 650 | 1.09 | 0.092 | 290 (≈ 661 µM) |  | 450 (≈ 1030 µM) | 8.2 |  |  |  |
| CCCS(=O)(=O)Nc1ccc(Cl)c(C(=O)Nc2cnc3[nH]ncc3c2)c1F | 56 | 560 | 147 | 0.029 | 15 (≈ 36.4 µM) | 67 | 48 (≈ 117 µM) | 6.3 | 2.3 | 0.17 |  |
| CCCS(=O)(=O)Nc1ccc(F)c(C(=O)c2c[nH]c3ncc(-c4ccc(Cl)cc4)cc23)c1F [VEMURAFENIB] |  |  |  |  |  |  |  |  |  |  | EC50 (COLO 205 [12]): 240 nM |
